Results as given in ChEMBL document CHEMBL4765256, “Structural features and functional activities of benzimidazoles as NOD2 antagonists” (Eur J Med Chem, 2020).
Activity calls are given as the source filed them. The calls are words filed in the database; no cut-off is given here.

What was measured:
HEK293 [1] = experiment: Cytotoxicity against human HEK293 cells expressing human NOD2 assessed as reduction in metabolic activity at 20 uM incubated for 18 hrs by MTS assay; assay type: ADME, cell-based; conditions: hek293, 18 h
In short: (§1)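 HEK-Blue NOD1 or NOD2 cells seeded at 1 × 10^4 cells/well in triplicate. Treated 18 h with 20 µM compound or 0.1% DMSO vehicle. Metabolic activity read by MTS (CellTiter 96 AQueous One) and expressed relative to vehicle control. Mean ± SD of three biological replicates.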

[2] = molecular target: T1, Nucleotide-binding oligomerization domain-containing protein 2 (Homo sapiens, UniProt Q9HC29); experiment: Antagonist activity at human NOD2 expressed in HEK293 cells assessed as reduction in MDP-induced NF-kappaB activation at 10 uM preincubated for 1 hr followed by MDP stimulation and measured after 18 hrs by SEAP reporter gene based spectrophotometric analysis; assay type: cell-based; conditions: time 19.0 hrs
In short: (§2)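 HEK-Blue NOD1 or NOD2 reporter cells (5 × 10^5 cells/mL, passages 7–12) pre-treated 1 h with 10 µM compound. Then 100 nM C12-iE-DAP (NOD1) or 2 µM MDP (NOD2) for 18 h at 37 °C, 5% CO2. Secreted SEAP read at 620 nm. DMSO ≤0.1% vehicle control. Duplicates, three biological replicates.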

HEK293 [3] = experiment: Cytotoxicity against human HEK293 cells expressing human NOD1 assessed as reduction in metabolic activity at 20 uM incubated for 18 hrs by MTS assay; assay type: ADME, cell-based; conditions: hek293, 18 h; in short: as §1
[4] = molecular target: T2, Nucleotide-binding oligomerization domain-containing protein 1 (Homo sapiens) (UniProt Q9Y239); experiment: Antagonist activity at human NOD1 expressed in HEK293 cells assessed as reduction in C12-iE-DAP-induced NF-kappaB activation at 10 uM preincubated for 1 hr followed by C12-iE-DAP stimulation and measured after 18 hrs by SEAP reporter gene based spectrophotometric analysis; assay type: cell-based; conditions: time 19.0 hrs; in short: as §2
T2 sequence (whole entry): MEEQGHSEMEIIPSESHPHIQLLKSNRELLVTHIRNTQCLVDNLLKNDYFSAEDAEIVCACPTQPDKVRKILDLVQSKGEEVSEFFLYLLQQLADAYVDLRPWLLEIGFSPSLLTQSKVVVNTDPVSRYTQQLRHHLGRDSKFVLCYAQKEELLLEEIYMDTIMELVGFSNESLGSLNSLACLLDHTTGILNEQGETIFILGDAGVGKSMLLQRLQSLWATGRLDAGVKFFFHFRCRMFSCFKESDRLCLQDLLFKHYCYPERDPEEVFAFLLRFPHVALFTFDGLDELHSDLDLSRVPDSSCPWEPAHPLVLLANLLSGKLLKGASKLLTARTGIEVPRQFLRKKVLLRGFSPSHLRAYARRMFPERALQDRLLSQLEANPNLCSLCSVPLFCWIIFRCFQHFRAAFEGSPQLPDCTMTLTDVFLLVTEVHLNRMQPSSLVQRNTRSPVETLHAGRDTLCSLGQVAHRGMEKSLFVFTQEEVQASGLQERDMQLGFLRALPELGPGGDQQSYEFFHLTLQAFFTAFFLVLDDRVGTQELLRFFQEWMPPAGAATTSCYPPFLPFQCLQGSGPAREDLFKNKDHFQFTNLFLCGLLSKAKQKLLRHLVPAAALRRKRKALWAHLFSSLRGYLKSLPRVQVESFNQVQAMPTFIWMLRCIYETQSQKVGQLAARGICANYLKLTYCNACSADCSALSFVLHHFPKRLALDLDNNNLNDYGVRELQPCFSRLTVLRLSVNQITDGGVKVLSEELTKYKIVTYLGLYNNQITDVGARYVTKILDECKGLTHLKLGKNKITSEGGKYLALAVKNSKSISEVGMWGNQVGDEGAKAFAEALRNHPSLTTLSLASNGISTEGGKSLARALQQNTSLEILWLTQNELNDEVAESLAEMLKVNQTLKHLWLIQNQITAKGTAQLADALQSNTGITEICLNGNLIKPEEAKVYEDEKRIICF

[5] = molecular target: T1, Nucleotide-binding oligomerization domain-containing protein 2; experiment: Antagonist activity at human NOD2 expressed in HEK293 cells assessed as reduction in MDP-induced NF-kappaB activation preincubated for 1 hr followed by MDP stimulation and measured after 18 hrs by SEAP reporter gene based spectrophotometric analysis; assay type: cell-based
In short: (§3)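 Dose–response in HEK-Blue NOD2 and NOD1 cells (5 × 10^5 cells/mL): 1 h pre-treatment with 0.3125–20 µM antagonist, then 2 µM MDP or 100 nM C12-iE-DAP respectively, 18 h incubation. SEAP absorbance read at 620 nm. IC50 fitted by non-linear regression. Duplicates, three biological replicates, DMSO ≤0.1%.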

[6] = molecular target: T3, Nucleotide-binding oligomerization domain-containing protein 1 (Homo sapiens, UniProt Q9Y239); experiment: Antagonist activity at human NOD1 expressed in HEK293 cells assessed as reduction in C12-iE-DAP-induced NF-kappaB activation preincubated for 1 hr followed by C12-iE-DAP stimulation and measured after 18 hrs by SEAP reporter gene based spectrophotometric analysis; assay type: cell-based
T3 sequence (Q9Y239 whole entry): T2 sequence (whole entry)

THP-1 [7] = experiment: Antagonist activity at NOD1/TLR4 in human THP-1 cells assessed as reduction in C12-iE-DAP/LPS-induced TNF-alpha secretion at 20 uM preincubated for 1 hr followed by C12-iE-DAP/LPS stimulation and measured after 20 hrs by ELISA; assay type: cell-based; conditions: time 21.0 hrs
In short: (§4)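 Synergy setting in THP-1 cells: 1 h pre-treatment with 20 µM compound, then 10 µM MDP or C12-iE-DAP plus 1 ng/mL E. coli O127:B8 LPS for 20 h. Supernatant TNF-α by sandwich ELISA, detection limit 4 pg/mL. DMSO vehicle ≤0.2%. Duplicates from three independent experiments, mean ± SD, Dunnett test against agonist+LPS-treated cells.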

[8] = molecular target: T2, Nucleotide-binding oligomerization domain-containing protein 1 (Homo sapiens); experiment: Antagonist activity at NOD1 in human THP-1 cells assessed as reduction in C12-iE-DAP-induced IL-8 secretion at 20 uM preincubated for 1 hr followed by C12-iE-DAP stimulation and measured after 20 hrs by ELISA; assay type: cell-based; conditions: filed as antagonist, time 21.0 hrs
In short: (§5)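 THP-1 cells at 10^6 cells/mL in 24-well cultures, passages 3–12. Pre-treated 1 h with 20 µM compound, then 10 µM MDP (NOD2) or 10 µM C12-iE-DAP (NOD1) added, 20 h at 37 °C, 5% CO2. Triplicate wells, DMSO ≤0.2% as vehicle control. Supernatant IL-8 by sandwich ELISA, detection limit 15.6 pg/mL. Mean ± SD of duplicates from three independent experiments, Dunnett test.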

THP-1 [9] = experiment: Antagonist activity at NOD in human THP-1 cells assessed as increase in IL-8 secretion at 20 uM; assay type: cell-based
In short: (§6)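 THP-1 cells at 10^6 cells/mL in RPMI 1640 with 10% heat-inactivated FCS, passages 3–12, exposed to 20 µM compound alone (no NOD agonist). IL-8 and TNF-α in cell-free supernatants measured by sandwich ELISA, reported in pg/mL. Detection limits were 15.6 pg/mL for IL-8 and 4 pg/mL for TNF-α. DMSO vehicle control, not above 0.2% final.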

[10] = molecular target: T1, Nucleotide-binding oligomerization domain-containing protein 2; experiment: Antagonist activity at NOD2 in human THP-1 cells assessed as reduction in MDP-induced IL-8 secretion at 20 uM preincubated for 1 hr followed by MDP stimulation and measured after 20 hrs by ELISA; assay type: cell-based; conditions: filed as antagonist, time 21.0 hrs; in short: as §5
THP-1 [11] = experiment: Cytotoxicity against human THP-1 cells assessed as […] dehydrogenase leakage at 20 uM incubated for 18 hrs; assay type: cell-based; conditions: thp-1, 18 h
In short: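 THP-1 cells treated 18 h with compound at up to 20 µM. Lactate dehydrogenase released into cell-free supernatant measured with a colorimetric kit, results given as OD.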

THP-1 [12] = experiment: Antagonist activity at NOD in human THP-1 cells assessed as increase in TNF-alpha secretion at 20 uM; assay type: cell-based; in short: as §6
THP-1 [13] = experiment: Antagonist activity at NOD2/TLR4 in human THP-1 cells assessed as reduction in MDP/LPS-induced TNF-alpha secretion at 20 uM preincubated for 1 hr followed by MDP/LPS stimulation and measured after 20 hrs by ELISA; assay type: cell-based; conditions: filed as antagonist, time 21.0 hrs; in short: as §4
Homo sapiens = species on record: Homo sapiens; experiment: Selectivity index, ratio of IC50 for antagonist activity at human NOD1 expressed in HEK293 cells assessed as reduction in […] induced NF-kappaB activation preincubated for 1 hr followed by C12-iE-DAP stimulation and measured after 18 hrs by SEAP reporter gene based spectrophotometric analysis to IC50 for antagonist activity at human NOD2 cells expressed in HEK293 cells assessed as reduction in MDP induced NF-kappaB activation preincubated for 1 hr followed by […] stimulation and measured after 18 hrs by SEAP reporter gene based spectrophotometric analysis; assay type: cell-based; in short: as §3

T1 sequence (Q9HC29 whole entry, the tested form may be a part): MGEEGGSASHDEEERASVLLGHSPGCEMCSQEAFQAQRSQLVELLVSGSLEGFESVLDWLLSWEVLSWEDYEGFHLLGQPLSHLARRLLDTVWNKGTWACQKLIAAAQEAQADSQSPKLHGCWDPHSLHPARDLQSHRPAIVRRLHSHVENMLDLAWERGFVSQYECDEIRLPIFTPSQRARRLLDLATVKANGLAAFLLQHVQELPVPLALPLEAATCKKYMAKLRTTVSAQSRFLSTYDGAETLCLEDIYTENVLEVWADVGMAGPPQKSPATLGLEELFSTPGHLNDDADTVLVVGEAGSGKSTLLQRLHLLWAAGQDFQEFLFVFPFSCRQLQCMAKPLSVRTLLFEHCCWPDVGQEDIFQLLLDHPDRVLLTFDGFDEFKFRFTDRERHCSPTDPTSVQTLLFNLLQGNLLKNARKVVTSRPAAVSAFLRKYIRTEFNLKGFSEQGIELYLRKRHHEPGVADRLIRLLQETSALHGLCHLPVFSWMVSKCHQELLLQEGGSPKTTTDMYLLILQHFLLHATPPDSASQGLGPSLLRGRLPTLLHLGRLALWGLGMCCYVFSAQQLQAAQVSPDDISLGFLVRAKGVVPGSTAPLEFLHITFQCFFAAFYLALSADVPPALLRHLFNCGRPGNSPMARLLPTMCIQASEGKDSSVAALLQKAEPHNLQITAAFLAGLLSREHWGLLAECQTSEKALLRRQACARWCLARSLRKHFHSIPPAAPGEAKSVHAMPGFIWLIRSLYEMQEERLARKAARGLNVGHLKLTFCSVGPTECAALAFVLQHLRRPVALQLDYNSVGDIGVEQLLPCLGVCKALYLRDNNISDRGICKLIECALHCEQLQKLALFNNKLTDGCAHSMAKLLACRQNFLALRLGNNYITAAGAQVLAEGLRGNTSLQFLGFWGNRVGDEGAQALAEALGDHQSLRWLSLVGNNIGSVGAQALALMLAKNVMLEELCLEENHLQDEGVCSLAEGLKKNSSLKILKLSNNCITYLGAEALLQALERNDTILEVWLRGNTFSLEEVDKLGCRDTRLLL

Row | SMILES | Activity (HEK293 [1]) | Activity [2] | Activity (HEK293 [3]) | Activity [4] | IC50 ([5]; read-out: IC50) [µM] | IC50 [6] [µM] | Activity ([2]; filed as antagonist) | Activity ([4]; filed as antagonist) | other results
1 | O=C(Cn1c(CCNC(=O)c2ccncc2)nc2ccccc21)Nc1ccc2c(c1)CCC2 | Non-Toxic | inactive | Non-Toxic | inactive |  |  |  |  | 
2 | O=C(Cc1ccncc1)NCCc1nc2ccccc2n1CC(=O)Nc1ccc2c(c1)CCC2 | Non-Toxic | inactive | Non-Toxic | inactive | 25.9 | 42.3 |  |  | 
3 | O=C(CCc1nc2ccccc2n1CC(=O)Nc1ccc2c(c1)CCC2)Nc1ccccc1 | Non-Toxic |  | Non-Toxic |  | 8.8 | 12.4 | Active | Active | 
4 | O=C(Cn1c(CCNCc2ccccc2)nc2ccccc21)Nc1ccc2c(c1)CCC2 | Toxic |  | Toxic |  | 4.76 | 30.7 | Active | Active | 
5 | Cc1ccc(S(=O)(=O)n2c(N)nc3ccccc32)cc1 | Non-Toxic |  | Non-Toxic |  |  |  |  | Active | Activity (THP-1 [7]; filed as antagonist): Active; Activity [8]: Active
6 | O=C(Cn1c(CCCNS(=O)(=O)c2ccccc2)nc2ccccc21)Nc1ccc2c(c1)CCC2 | Non-Toxic |  | Non-Toxic |  | 5.12 | 9.25 |  |  | 
7 | O=C(Cn1c(CCNCc2ccncc2)nc2ccccc21)Nc1ccc2c(c1)CCC2 | Non-Toxic | inactive | Non-Toxic | inactive | 22.9 | 27.8 |  |  | 
8 | CN(C)c1cccc2c(S(=O)(=O)NCCc3nc4ccccc4n3CC(=O)Nc3ccc4c(c3)CCC4)cccc12 | Non-Toxic |  | Non-Toxic |  | 6.2 | 2.68 | Active | Active | Activity (THP-1 [7]): inactive; Activity (THP-1 [9]): inactive; Activity [10]: Active; Activity (THP-1 [11]): Non-Toxic; Activity (THP-1 [12]): inactive; Activity (THP-1 [13]): Active; Activity [8]: Active
9 | CN(CCCc1nc2ccccc2n1CC(=O)Nc1ccc2c(c1)CCC2)S(=O)(=O)c1ccccc1 | Non-Toxic |  | Non-Toxic |  | 5.08 | 1.66 |  |  | 
10 | CN(CCc1nc2ccccc2n1CC(=O)Nc1ccc2c(c1)CCC2)S(=O)(=O)c1ccccc1 | Non-Toxic |  | Non-Toxic |  | 0.63 | 2.56 |  |  | 
11 | O=C(Cn1c(CNC(=O)c2ccccc2)nc2ccccc21)Nc1ccc2c(c1)CCC2 | Non-Toxic | inactive | Non-Toxic | inactive |  |  |  |  | 
12 | CN(C)c1cccc2c(S(=O)(=O)N(C)CCc3nc4ccccc4n3CC(=O)Nc3ccc4c(c3)CCC4)cccc12 | Non-Toxic |  | Non-Toxic |  | > 20 | 3.08 |  |  | 
13 | CC(C)(C)OC(=O)N1CCC(C(=O)NCCc2nc3ccccc3n2CC(=O)Nc2ccc3c(c2)CCC3)CC1 | Non-Toxic |  | Non-Toxic |  | 10.6 | 13.3 | Active | Active | 
14 | O=C(Cn1c(CCCNC(=O)c2ccccc2)nc2ccccc21)Nc1ccc2c(c1)CCC2 | Non-Toxic |  | Non-Toxic |  | 5.7 | 17.7 | Active | Active | Activity (THP-1 [7]): inactive; Activity (THP-1 [9]): inactive; Activity [10]: Active; Activity (THP-1 [11]): Non-Toxic; Activity (THP-1 [12]): inactive; Activity (THP-1 [13]): Active; Activity [8]: Active
15 | O=C(Cn1c(CCNS(=O)(=O)c2cccnc2)nc2ccccc21)Nc1ccc2c(c1)CCC2 | Non-Toxic |  | Non-Toxic |  | 16.4 | 32 | Active | Active | 
16 | O=C(Cn1c(CCNC(=O)c2cccnc2)nc2ccccc21)Nc1ccc2c(c1)CCC2 | Non-Toxic | inactive | Non-Toxic | inactive |  |  |  |  | IC50 ([5]; hek293): Not Active
17 | Cl.O=C(Cn1c(CCNC(=O)C2CCNCC2)nc2ccccc21)Nc1ccc2c(c1)CCC2 | Non-Toxic | inactive | Non-Toxic | inactive |  |  |  |  | 
18 | O=C(Cn1c(CCNC(=O)c2ccccc2)nc2ccccc21)Nc1ccc2c(c1)CCC2 | Non-Toxic |  | Non-Toxic |  | 6.2 | 27.6 | Active | Active | Activity [10]: Active; Ratio IC50 (Homo sapiens): 4.5
